Test results published in ChEMBL document CHEMBL1821600, “Synthesis and antiviral evaluation of α-L-2'-deoxythreofuranosyl nucleosides” (Eur J Med Chem, 2011).
In brackets after ≈: the same amount, converted by molar mass. Activity calls are given as the source filed them. The calls are words filed in the database; no cut-off is given here.

Key:
Human betaherpesvirus 5 = assay: Antiviral activity against Human cytomegalovirus infected in human HEL cells assessed as inhibition of virus-induced cytopathicity upto 200 uM administered after 1 hr virus adsorption period; assay type: functional, organism-based
[1] = test system: Human immunodeficiency virus 1; assay: Antiviral activity against Human immunodeficiency virus 1 3B infected in human CEM cells assessed as inhibition of virus-induced giant cell formation after 4 days by microscopic method; assay type: functional, organism-based; conditions: CCRF-CEM; for EC50: 96 h
Summary of the method: (§1)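 CEM cells (~3×10^5 cells/cm³) were infected with 100 CCID50/mL of HIV-1(IIIB) or HIV-2(ROD) and seeded into wells containing serial compound dilutions. After 4 days at 37 °C, giant (syncytium) cell formation was scored microscopically.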

Influenza A virus [2] = assay: Antiviral activity against Influenza A virus H3N2 infected in MDCK cells assessed as inhibition of virus-induced cytopathicity upto 200 uM administered after 1 hr virus adsorption period; assay type: functional, organism-based
Influenza B virus = assay: Antiviral activity against influenza B virus infected in MDCK cells assessed as inhibition of virus-induced cytopathicity upto 200 uM administered after 1 hr virus adsorption period; assay type: functional, organism-based
[3] = target: T1, Thymidine kinase 2, mitochondrial (Homo sapiens, UniProt O00142); assay: Inhibition of human mitochondrial TK2 assessed as inhibition of [methyl-3H]dThd phosphorylation after 30 mins by scintillation counting
T1 sequence (O00142 whole entry): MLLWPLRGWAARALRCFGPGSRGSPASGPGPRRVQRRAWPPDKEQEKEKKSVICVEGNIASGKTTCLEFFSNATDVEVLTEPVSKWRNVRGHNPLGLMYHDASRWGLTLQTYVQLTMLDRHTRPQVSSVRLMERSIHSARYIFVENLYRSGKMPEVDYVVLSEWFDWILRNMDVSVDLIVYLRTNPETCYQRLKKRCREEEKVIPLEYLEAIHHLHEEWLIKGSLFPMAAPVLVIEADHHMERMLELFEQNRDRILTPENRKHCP
Summary of the method: (§2)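 Recombinant enzyme (TK-1, TK-2, HSV-1 TK, VZV TK or Drosophila dNK) was used in 50 mM Tris/HCl pH 8.0 with 2.5 mM MgCl2, 10 mM DTT, 0.5 mM CHAPS, 3 mg/mL BSA, 2.5 mM ATP and 1 µM [methyl-3H]dThd. Compound was added as 5-fold dilutions, and reactions ran 30 min at 37 °C, still linear. Mixtures were spotted on DE-81 disks, washed in ammonium formate, water and ethanol, then scintillation counted. IC50 was determined.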

Coxsackievirus B4 = assay: Antiviral activity against Coxsackievirus B4 infected in HeLa cells assessed as inhibition of virus-induced cytopathicity upto 200 uM administered after 1 hr virus adsorption period; assay type: functional, organism-based
Summary of the method: (§3)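 Confluent cell monolayers (HEL for HSV-1 and HSV-2; Vero for parainfluenza-3, reovirus-1, Sindbis and Punta Toro; HeLa for Coxsackie B4 and RSV) in 96-well plates were inoculated with 100 CCID50 of virus. After 1 h adsorption, unbound virus was removed. Cells were then kept with compound at 200, 40, 8… μM. Cytopathicity was scored once untreated infected controls reached full CPE.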

[4] = Inhibition of Herpes simplex virus type 1 thymidine kinase assessed as inhibition of [methyl-3H]dThd phosphorylation after 30 mins by scintillation counting; set-up: species or system Human alphaherpesvirus 1; summary of the method: as §2
Human respirovirus 3 = assay: Antiviral activity against Parainfluenza virus 3 infected in Vero cells assessed as inhibition of virus-induced cytopathicity upto 200 uM administered after 1 hr virus adsorption period; assay type: functional, organism-based; summary of the method: as §3
[5] = target: Thymidine kinase, cytosolic (Homo sapiens, UniProt P04183); assay: Inhibition of human recombinant cytosolic TK1 assessed as inhibition of [methyl-3H]dThd phosphorylation after 30 mins by scintillation counting; summary of the method: as §2
Human alphaherpesvirus 2 = assay: Antiviral activity against Herpes simplex virus type 2 infected in HEL cells assessed as inhibition of virus-induced cytopathicity upto 200 uM administered after 1 hr virus adsorption period; assay type: functional, organism-based; summary of the method: as §3
[6] = test system: Vesicular stomatitis virus; assay: Antiviral activity against Vesicular stomatitis virus infected in HEL cells assessed as inhibition of virus-induced cytopathicity upto 200 uM administered after 1 hr virus adsorption period; assay type: functional, organism-based
Vaccinia virus = assay: Antiviral activity against Vaccinia virus infected in HEL cells assessed as inhibition of virus-induced cytopathicity upto 200 uM administered after 1 hr virus adsorption period; assay type: functional, organism-based; conditions: Orthopoxvirus vaccinia
Human alphaherpesvirus 3 = assay: Antiviral activity against Varicella Zoster Virus infected in human HEL cells assessed as inhibition of virus-induced cytopathicity upto 200 uM administered after 1 hr virus adsorption period; assay type: functional, organism-based
HeLa = assay: Cytotoxicity against human HeLa cells at 100 ug/ml; assay type: cell-based
Influenza A virus [7] = assay: Antiviral activity against influenza A virus H1N1 infected in MDCK cells assessed as inhibition of virus-induced cytopathicity upto 200 uM administered after 1 hr virus adsorption period; assay type: functional, organism-based
Sindbis virus = assay: Antiviral activity against Sindbis virus infected in Vero cells assessed as inhibition of virus-induced cytopathicity upto 200 uM administered after 1 hr virus adsorption period; assay type: functional, organism-based; summary of the method: as §3
MDCK = assay: Cytotoxicity against MDCK cells at 100 ug/ml; assay type: cell-based, Canis lupus familiaris; conditions: dog
[8] = test system: Mammalian orthoreovirus 1; assay: Antiviral activity against Reovirus 1 infected in Vero cells assessed as inhibition of virus-induced cytopathicity upto 200 uM administered after 1 hr virus adsorption period; assay type: functional, organism-based; summary of the method: as §3
[9] = Inhibition of varicella zoster virus thymidine kinase assessed as inhibition of [methyl-3H]dThd phosphorylation after 30 mins by scintillation counting; set-up: species or system Human alphaherpesvirus 3; summary of the method: as §2
HEL = assay: Cytotoxicity against human HEL cells at 100 ug/ml; assay type: cell-based
CCRF-CEM = assay: Cytotoxicity against human CEM cells at 100 ug/ml; assay type: cell-based
[10] = test system: Human immunodeficiency virus 2; assay: Antiviral activity against Human immunodeficiency virus type 2 ROD infected in human CEM cells assessed as inhibition of virus-induced giant cell formation after 4 days by microscopic method; assay type: functional, organism-based; conditions: CCRF-CEM; for EC50: Human immunodeficiency virus 2, ISOLATE ROD, 96 h; summary of the method: as §1
Feline coronavirus = assay: Antiviral activity against Feline coronavirus infected in CRFK cells assessed as inhibition of virus-induced cytopathicity upto 200 uM administered after 1 hr virus adsorption period; assay type: functional, organism-based
[11] = test system: Respiratory syncytial virus; assay: Antiviral activity against Respiratory syncytial virus infected in HeLa cells assessed as inhibition of virus-induced cytopathicity upto 200 uM administered after 1 hr virus adsorption period; assay type: functional, organism-based; summary of the method: as §3
Punta Toro virus = assay: Antiviral activity against Punta Toro virus infected in Vero cells assessed as inhibition of virus-induced cytopathicity upto 200 uM administered after 1 hr virus adsorption period; assay type: functional, organism-based; summary of the method: as §3
Deoxynucleoside kinase = target: T2, Deoxynucleoside kinase (Drosophila melanogaster, UniProt Q9XZT6); assay: Inhibition of Drosophila melanogaster deoxynucleoside kinase assessed as inhibition of [methyl-3H]dThd phosphorylation after 30 mins by scintillation counting; summary of the method: as §2
T2 sequence (Q9XZT6 whole entry): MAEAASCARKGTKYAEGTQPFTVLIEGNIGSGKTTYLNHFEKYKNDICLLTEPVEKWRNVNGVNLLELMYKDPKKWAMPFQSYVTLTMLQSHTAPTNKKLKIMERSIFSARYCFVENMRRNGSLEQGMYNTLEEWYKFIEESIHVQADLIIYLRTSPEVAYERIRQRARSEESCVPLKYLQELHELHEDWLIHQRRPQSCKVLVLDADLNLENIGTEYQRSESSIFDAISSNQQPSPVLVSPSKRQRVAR

Vero = assay: Cytotoxicity against african green monkey Vero cells at 100 ug/ml; assay type: cell-based; conditions: chlorocebus sabaeus
[12] = Cytotoxicity against CRFK cells at 100 ug/ml; assay type: cell-based, Felis catus; conditions: cat
Human alphaherpesvirus 1 [13] = assay: Antiviral activity against Herpes simplex virus type 1 infected in HEL cells assessed as inhibition of virus-induced cytopathicity upto 200 uM administered after 1 hr virus adsorption period; assay type: functional, organism-based; summary of the method: as §3
Human alphaherpesvirus 1 [14] = assay: Antiviral activity against TK-deficient Herpes simplex virus type 1 infected in HEL cells assessed as inhibition of virus-induced cytopathicity upto 200 uM administered after 1 hr virus adsorption period; assay type: functional, organism-based
[15] = Non-competitive inhibition of Herpes simplex virus type 1 thymidine kinase assessed as inhibition of [methyl-3H]dThd phosphorylation by scintillation counting; set-up: species or system Human alphaherpesvirus 1
Thymidylate kinase = Thymidylate kinase (Mycobacterium tuberculosis, UniProt P9WKE1); assay: Inhibition of Mycobacterium tuberculosis Thymidylate kinase
Sequence of Thymidylate kinase (P9WKE1 whole entry): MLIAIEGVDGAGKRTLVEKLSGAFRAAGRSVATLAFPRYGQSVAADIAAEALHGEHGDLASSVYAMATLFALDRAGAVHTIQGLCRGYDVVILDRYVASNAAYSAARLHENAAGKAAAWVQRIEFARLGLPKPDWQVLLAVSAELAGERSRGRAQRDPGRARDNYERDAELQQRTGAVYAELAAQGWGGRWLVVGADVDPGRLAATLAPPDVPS

Sequence of Thymidine kinase, cytosolic (P04183 whole entry): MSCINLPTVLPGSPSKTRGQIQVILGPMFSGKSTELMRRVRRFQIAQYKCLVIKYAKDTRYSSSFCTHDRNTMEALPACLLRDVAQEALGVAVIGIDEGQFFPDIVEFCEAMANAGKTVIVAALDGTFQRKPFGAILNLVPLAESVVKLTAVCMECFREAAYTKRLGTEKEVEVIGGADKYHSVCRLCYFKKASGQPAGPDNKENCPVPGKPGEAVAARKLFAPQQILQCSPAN

SMILES	inhibition (Human betaherpesvirus 5)	inhibition (Influenza A virus [2])	inhibition (Influenza B virus)	inhibition (Coxsackievirus B4)	inhibition (Human respirovirus 3)	inhibition (Human alphaherpesvirus 2)	inhibition [6]	inhibition (Vaccinia virus)	inhibition (Human alphaherpesvirus 3)	Activity (HeLa)	inhibition (Influenza A virus [7])	inhibition (Sindbis virus)	Activity (MDCK)	inhibition [8]	Activity (HEL)	Activity (CCRF-CEM)	inhibition (Feline coronavirus)	inhibition [11]	inhibition (Punta Toro virus)	Activity (Vero)	other results
Nc1ccn([C@H]2C[C@@H](O)CO2)c(=O)n1	inactive	inactive	inactive	inactive	inactive	inactive	inactive	inactive	inactive	Non-toxic	inactive	inactive	Non-toxic	inactive	Non-toxic	Non-toxic	inactive	inactive	inactive	Non-toxic	EC50 [1]: > 100 µg/mL; IC50 [3]: > 1010 µM; IC50 [4]: > 200 µg/mL; IC50 [5]: 1010 µM; IC50 [9]: > 200 µg/mL; EC50 [10]: > 100 µg/mL; IC50 (Deoxynucleoside kinase): > 1010 µM; Activity [12]: Non-toxic; inhibition (Human alphaherpesvirus 1 [13]): inactive
O=c1ccn([C@H]2C[C@@H](O)CO2)c(=O)[nH]1	inactive	inactive	inactive	inactive	inactive	inactive	inactive	inactive	inactive	Non-toxic	inactive	inactive	Non-toxic	inactive	Non-toxic	Non-toxic	inactive	inactive	inactive	Non-toxic	EC50 [1]: > 100 µg/mL; IC50 [3]: 303 µM; IC50 [4]: > 200 µg/mL; IC50 [9]: > 200 µg/mL; EC50 [10]: > 100 µg/mL; IC50 (Deoxynucleoside kinase): > 1010 µM; Activity [12]: Non-toxic; inhibition (Human alphaherpesvirus 1 [13]): inactive
Cc1cn([C@H]2C[C@@H](O)CO2)c(=O)[nH]c1=O	inactive	inactive	inactive	inactive	inactive	inactive	inactive	inactive	inactive	Non-toxic	inactive	inactive	Non-toxic	inactive	Non-toxic	Non-toxic	inactive	inactive	inactive	Non-toxic	inhibition [1]: inactive; IC50 [3]: 429 µM; IC50 [4]: 14 µg/mL (≈ 66 µM); IC50 [9]: 26 µg/mL (≈ 123 µM); inhibition (Human alphaherpesvirus 1 [14]): inactive; Ki [15]: 20 µM; inhibition ([10]; ISOLATE ROD): inactive; IC50 (Deoxynucleoside kinase): ≥ 942 µM; Ki (Thymidylate kinase): 18 µM; Activity [12]: Non-toxic; inhibition (Human alphaherpesvirus 1 [13]): inactive
CC(=O)Nc1ccn([C@H]2C[C@@H](O)CO2)c(=O)n1	inactive	inactive	inactive	inactive	inactive	inactive	inactive	inactive	inactive	Non-toxic	inactive	inactive	Non-toxic	inactive	Non-toxic	Non-toxic	inactive	inactive	inactive	Non-toxic	EC50 [1]: > 100 µg/mL; EC50 [10]: > 100 µg/mL; Activity [12]: Non-toxic; inhibition (Human alphaherpesvirus 1 [13]): inactive
Nc1ncnc2c1ncn2[C@H]1C[C@@H](O)CO1	inactive	inactive	inactive	inactive	inactive	inactive	inactive	inactive	inactive	Non-toxic	inactive	inactive	Non-toxic	inactive	Non-toxic	Non-toxic	inactive	inactive	inactive	Non-toxic	EC50 [1]: > 100 µg/mL; IC50 [3]: > 904 µM; IC50 [4]: > 200 µg/mL; IC50 [5]: > 904 µM; IC50 [9]: > 200 µg/mL; EC50 [10]: > 100 µg/mL; IC50 (Deoxynucleoside kinase): > 904 µM; Activity [12]: Non-toxic; inhibition (Human alphaherpesvirus 1 [13]): inactive
